Screening results (PubChem BioAssay)
M5 ag – CHRM5 agonism in calcium assay | CHO-K1 hM5 cells, Fluo-8 calcium fluorescence; 0% DMSO wells, 100% maximal acetylcholine response | activation, % at 3 µM | P08912 | actives 0.19% (n = 360,000);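 active = activation above the run's mean over test compounds plus 3 SD, cut at about 23% in these data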;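 also: signal is peak over basal fluorescence ratio across the kinetic read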
M5 antag – CHRM5 antagonism in calcium assay | P08912 | CHO-hM5 cells, Fluo-8 calcium fluorescence, ACh EC80 | inhibition, % at 3 µM | actives 0.59% (n = 360,000) | AID 624040;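 active = inhibition above a per-plate cutoff, the mean of that plate's test compounds plus 3 SD, cut at about 27% in these data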;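 also: 0% = acetylcholine EC80 with DMSO and 100% = DMSO without agonist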
M5 PAM – potentiates acetylcholine response at human M5 receptor; actives 0.3% (n = 360,000); P08912; CHO-K1 hM5, Fluo-8 calcium, ACh EC20 PAM; 0% = ACh EC20, 100% = ACh EC100; activation, % at 3 µM;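 active = activation above the run cutoff, the mean activation of all test compounds plus 3 SD, cut at about 18% in these data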
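system = human M5 receptor in CHO-K1 cells | compound = one concentration, 3 µM final (nominal) | schedule = Post-acetylcholine fluorescence recording 140 s | signal = Fluo-8 calcium dye fluorescence, kinetic read | benchmarks = low control EC20 acetylcholine (0%), high control EC100 acetylcholine (100%) | repeats = singlicate, one well per test compound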
CHRM1 agonist – human M1 muscarinic receptor agonism | actives 0.33% (n = 360,000) | CHO-K1 hM1, Fluo-8 calcium fluorescence, agonist mode; 0% DMSO, 100% acetylcholine EC100 | activation, % at 3 µM | P11229 | AID 588814;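 active = activation above the run's mean compound activation plus 3 SD, cut at about 16% in these data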;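 also: peak over basal fluorescence ratio within a 140 s kinetic read after compound addition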
Target sequence (P11229 whole entry, looked up): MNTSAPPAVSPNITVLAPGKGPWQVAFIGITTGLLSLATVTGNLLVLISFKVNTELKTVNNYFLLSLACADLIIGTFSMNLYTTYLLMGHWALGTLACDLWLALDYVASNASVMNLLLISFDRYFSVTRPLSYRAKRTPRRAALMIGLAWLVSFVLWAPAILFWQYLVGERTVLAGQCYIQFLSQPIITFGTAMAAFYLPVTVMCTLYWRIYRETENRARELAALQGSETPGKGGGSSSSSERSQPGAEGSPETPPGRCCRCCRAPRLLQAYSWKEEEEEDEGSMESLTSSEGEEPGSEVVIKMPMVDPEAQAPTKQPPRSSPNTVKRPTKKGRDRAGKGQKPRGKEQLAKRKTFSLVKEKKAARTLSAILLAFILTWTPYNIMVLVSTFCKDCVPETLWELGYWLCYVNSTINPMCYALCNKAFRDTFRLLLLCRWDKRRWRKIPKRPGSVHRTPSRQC
CHRM1 PAM – positive allosteric modulators of human M1 muscarinic receptor. actives 0.088% (n = 360,000). P11229. CHO-K1 hM1, Fluo-8 calcium fluorescence, ACh EC20; 0% = ACh EC20, 100% = maximal ACh. AID 588819. activation, % at 3 µM; in the data active = activation above about 19%, passing the limit was not always enough
M1 antag – antagonists of human M1 muscarinic receptor; CHO-K1 hM1, Fluo-8 calcium fluorescence, ACh EC80 antagonist; inhibition, % at 3 µM; actives 1.3% (n = 360,000); AID 588852; P11229;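 active = percent inhibition above its own plate's cutoff, namely the mean of that plate's compound wells plus 3 SD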;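 also: peak over basal fluorescence ratio during 140 s after agonist addition; 0% = ACh EC80 plus DMSO and 100% = DMSO alone without agonist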
An asterisk follows results filed as active; nt = no result given. Only some compounds are listed: those with a hit (about 2% of all), similar ones and a draw of the others.

SMILES | M5 ag | M5 antag | M5 PAM | CHRM1 agonist | CHRM1 PAM | M1 antag
Cc1cccc2c1Sc1ccccc1CC2=O | -5.0 | -6.8 | 0.6 | -4.1 | -3.8 | -0.9
Cn1c(N)c(C(=O)N2CCN(c3ccccc3)CC2)c(=O)n(C)c1=O | -0.5 | 5.7 | -0.9 | -3.4 | 2.9 | -4.7
O=C(NCc1cccnc1)c1cccc(S(=O)(=O)N2CCOCC2)c1 | 3.6 | 2.8 | 31.1* | -5.4 | 9.2 | -1.2
CCN(CC)C(=O)C1=C(C)N(Cc2ccccc2)C(=O)C(CC(=O)NCc2cccc3ccccc23)C1 (centres undefined) | 0.1 | -2.5 | 4.2 | -4.4 | 12.6 | -17.5
S=C(NCc1ccncc1)Nc1ccc(Cl)c(Cl)c1 | 12.6 | 18.8 | -13.4 | 5.9 | -6.1 | 11.9
N#CC1=C(SCC(=O)NC23CC4CC(CC(C4)C2)C3)NC(=O)C(C#N)C12CCCCC2 (centres undefined) | 8.0 | 29.1* | -15.4 | -2.8 | -21.0 | 26.8
CN(C)CCCNc1ncnc2scc(-c3ccccc3)c12 | -19.6 | 23.2 | -24.7 | -6.8 | -23.6 | 48.1*
Cc1ccc2nc(/C(C#N)=C\c3ccc(N4CCOCC4)o3)[nH]c2c1 | 6.5 | 9.2 | -3.7 | 30.9* | -12.2 | 20.2
Cc1ccc(NC(=O)COC(=O)Cc2c[nH]c3ccccc23)cc1 | 0.3 | 9.1 | -4.7 | -0.9 | 3.3 | -10.2
Nc1ccc(-c2nc3ccccc3[nH]2)cc1 | 0.6 | -0.4 | -2.7 | -2.3 | 11.0 | -13.0
CN(C)S(=O)(=O)N1CCN(c2cccc(Cl)c2)CC1 | -0.2 | -1.2 | -5.4 | -3.5 | 3.1 | -0.7
CC(=O)Oc1ccccc1Cn1c(C)c(C(=O)NCc2ccc(Cl)c(Cl)c2)sc1=O | 6.5 | 2.9 | -4.2 | 2.9 | -0.8 | -1.0
CCOC(=O)c1ccc(N2CCN(C(=O)c3ccccc3)CC2)c(NC(=O)c2ccco2)c1 | -0.7 | 18.2 | -7.4 | -4.2 | -9.4 | 12.3
O=C(C[C@@H]1CC[C@@H](NC(=O)Nc2cccc(F)c2)[C@@H](CO)O1)NCC1CCCCC1 | 1.7 | 4.8 | -2.1 | nt | nt | nt
Cc1n[nH]c(C)c1CCCCOc1ccccc1F | -1.1 | 1.9 | -5.2 | -1.3 | 7.2 | -6.4
O=C(Nc1ccc(N2CCCC2)cc1)c1ccc(Cl)cc1Cl | -6.5 | 4.2 | 2.1 | -6.1 | 6.9 | -11.0
CCOC(=O)C1CCCN(C/C=C/c2ccccc2)C1 (centres undefined) | -25.0 | 18.7 | -32.9 | -11.4 | -26.7 | 56.3*
O=C(OCc1ccccc1)N1CCC2CC1c1c2cccc1N1CCOCC1 (centres undefined) | 0.9 | -9.9 | 3.9 | -5.6 | -6.8 | 13.1
O=C(CCCN1C(=O)/C(=C/c2ccccc2OC(F)F)SC1=S)Nc1cccnc1 | 4.0 | 4.8 | -5.1 | -1.9 | -5.3 | -2.3
CCOc1ccc(CNC(=O)CN2C(=O)CSc3ccc(S(=O)(=O)N4CCOCC4)cc32)cc1 | -0.8 | 1.8 | -1.1 | -5.8 | 0.8 | -13.2
O=C(Nc1cccc([N+](=O)[O-])c1)Nc1ccc2c(c1)CCC2 | 5.5 | 35.1* | -14.3 | 5.3 | -1.1 | 15.1
CCN(c1ccc(NC(=O)COC(=O)c2ccc(S(=O)(=O)N3CCCC3)cc2)cc1)C(C)C | -5.9 | 15.7 | -2.1 | -6.5 | -25.0 | 68.2*
CC(=O)c1cccc(-c2ccnc3c2CC(C(=O)NCc2cccs2)O3)c1 (centres undefined) | 1.3 | 0.4 | 1.2 | 6.5 | 19.8 | -23.0
CN(CC(=O)NCc1ccco1)C(=O)C1CC(=O)N(c2ccc3c(c2)OCCO3)C1 (centres undefined) | -0.2 | -7.0 | 1.9 | 1.9 | 28.2* | -21.0
CCN1C/C(=C/c2ccc(N3CCOCC3)cc2)C(=O)/C(=C/c2ccc(N3CCOCC3)cc2)C1 | 15.2 | 18.2 | -9.7 | 23.5* | -9.4 | 31.5
SMILES | M5 ag | M5 antag | M5 PAM | CHRM1 agonist | CHRM1 PAM | M1 antag
CC(C)(O)C#Cc1ccc(CN2CCN(C3CCCCC3)C(CCO)C2)cc1 (centres undefined) | -7.7 | 2.5 | -1.7 | -10.7 | -27.4 | 25.2*
Cc1ccc(-c2cc(C(=O)Nc3cnn(C(C)C)c3)no2)cc1 | 26.1* | -2.3 | -13.7 | -0.2 | -3.2 | 16.4
Cc1cc(C)cc(Cn2cc(CN3CC(N4CCSCC4)CS3(=O)=O)nn2)c1 (centres undefined) | -1.4 | 10.0 | -5.5 | nt | nt | nt
COc1ccccc1N1CCN(c2nc(-c3ccccc3)cc(C(F)(F)F)n2)CC1 | -0.7 | -20.2 | 26.8* | 0.6 | 10.8 | -13.7
Cc1c(NC(=O)c2cc(C(C)C)on2)c(=O)n(-c2ccccc2)n1C | -4.3 | 5.1 | -1.6 | -8.8 | -20.4 | 35.8*
COc1cc(C=NN2CCCCC2)cc(OC)c1OC | 26.5* | 5.4 | -4.7 | 24.9* | -8.1 | 5.4
CCCN1C2CCCC1CC(NC(=S)Nc1ccc(OC)cc1)C2 (centres undefined) | -14.8 | 9.1 | -1.9 | -5.8 | 2.6 | -4.3
c1ccc(CNc2ncnc3scc(-c4cccs4)c23)nc1 | -4.3 | 28.1* | -24.2 | 0.5 | -13.7 | 29.5*
CN1CCc2c(sc3nc(SCC(N)=O)n(-c4ccccc4)c(=O)c23)C1 | 1.1 | -1.9 | 6.3 | -4.9 | 2.9 | -1.8
Cc1ccc(CCNS(=O)(=O)c2ccc3c(c2)NC(=O)CCS3)cc1 | 2.1 | -14.1 | 1.8 | 0.9 | 2.2 | -7.0
O=C(CN1CCCCC1)N1c2ccccc2CCc2ccccc21 | -6.5 | 49.3* | -17.7 | -4.3 | -21.1 | 93.4*
N#CC1(C(N)=O)OC12CCS(=O)(=O)c1ccccc12 (centres undefined) | -2.9 | 3.1 | 15.4 | -1.5 | 2.2 | -13.4
C[C@H](CO)N1C[C@H](C)[C@@H](CN(C)S(=O)(=O)c2cccs2)Oc2ccc(NC(=O)Nc3ccc4c(c3)OCO4)cc2C1=O | -2.0 | 13.7 | -4.3 | -10.6 | -22.9 | 40.9*
CC1(C(=O)O)CCCN1C(=O)c1cc2ccccc2s1 (centres undefined) | 0.7 | -0.6 | 0.1 | -1.4 | 5.9 | -13.6
C[C@H](CO)N1C[C@H](C)[C@@H](CN(C)C(=O)Nc2ccccc2)Oc2c(NS(=O)(=O)c3ccccc3)cccc2C1=O | 2.5 | 10.4 | -0.7 | -4.4 | -3.5 | 1.3
COc1cccc(NC(=O)Cn2nnc(C(=O)NCc3ccc4c(c3)OCO4)c2N)c1 | 0.2 | -19.1 | 22.1* | 1.5 | 11.3 | -16.8
CCOC(=O)[C@]12CCCC=C1N(CCc1ccc(OC)c(OC)c1)C(=O)[C@H](CC(=O)N1CCCCC1)C2 | 2.3 | -2.9 | -1.4 | nt | nt | nt
C=C(C)CSc1nc2sc3c(c2c(=O)n1C1CCCCC1)CCN(C)C3 | -19.4 | 23.8 | -12.3 | -6.7 | -21.8 | 31.4*
CC1CCCN(S(=O)(=O)c2ccc(NC(=O)CN3CCN(C)CC3)cc2)C1 (centres undefined) | -3.5 | 2.1 | -0.7 | -6.1 | -18.9 | 21.8*
CC(C)(O)C#Cc1ccc(CN2CCN(C3CCCC3)C(CCO)C2)cc1 (centres undefined) | -15.1 | -2.0 | 7.4 | -7.2 | -22.2 | 52.6*
Cc1ccc(Cn2nc(C)c(NC(=O)CCCn3nc([N+](=O)[O-])c(Cl)c3C)c2C)cc1 | -1.1 | 6.0 | -7.0 | -1.6 | 21.1* | -17.4
c1ccc(-c2csc3ncnc(NCc4ccccn4)c23)cc1 | -9.2 | 18.3 | -18.1 | 0.8 | -19.4 | 42.9*
